# Assay outcomes as filed in PubChem.
# CRFBP-R2 agonist = CRF-BP/CRF-R2 complex agonism; HEK293 CRF-R2/CRF-BP, calcium dye fluorescence (FLIPR); percent of saturating CRF peptide response; activation, % at 13.2 µM; 350,000 compounds, 0.46% hits; AID 588473;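 active = activation of at least 50%, plus an integration ratio under a set limit after plate pattern correction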
# CRFR2-BP antag = antagonists of CRF-binding protein/CRF-R2 receptor complex | inhibition, % at 11.8 µM | HEK293 CRF-R2/CRF-BP, CRF-induced calcium fluorescence | 350,000 compounds, 0.59% hits;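 active = inhibition of the ligand-induced calcium signal above about 50% at the single tested concentration, limit read from the data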
# beta cell repl = induces beta-cell replication in MIN6 cells | 330,000 compounds, 0.29% hits | proliferation, % at 10 µM | MIN6 cells proliferation, ATPlite luminescence, 48 h; cells starved in 0.2% serum; 100% = growth in 10% serum;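 active = compounds whose signal lies at least 3.5 SD above the mean of all wells on their plate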
# H9c2 protect = modulators protecting cardiomyocytes from myocardial damage; H9c2 cardiomyocytes, H2O2 injury protection, ATPLite, 2 h; protection from H2O2 cell death, % at 20 µM; AID 588492; 360,000 compounds, 0.63% hits;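 active = compounds giving at least 50% protection of heart cells from peroxide-induced death in the single-dose screen, raw or plate-pattern-corrected value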
# UCH37 inh = inhibitors of human deubiquitinating enzyme UCH37. Q9Y5K5. purified proteasome/UCH37, Ub-AMC cleavage fluorescence. inhibition, % (test concentration not listed). 330,000 compounds, 0.33% hits;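 active = mean inhibition over replicate wells above about 20%, limit read from the data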
# Target sequence (Q9Y5K5 whole entry, looked up): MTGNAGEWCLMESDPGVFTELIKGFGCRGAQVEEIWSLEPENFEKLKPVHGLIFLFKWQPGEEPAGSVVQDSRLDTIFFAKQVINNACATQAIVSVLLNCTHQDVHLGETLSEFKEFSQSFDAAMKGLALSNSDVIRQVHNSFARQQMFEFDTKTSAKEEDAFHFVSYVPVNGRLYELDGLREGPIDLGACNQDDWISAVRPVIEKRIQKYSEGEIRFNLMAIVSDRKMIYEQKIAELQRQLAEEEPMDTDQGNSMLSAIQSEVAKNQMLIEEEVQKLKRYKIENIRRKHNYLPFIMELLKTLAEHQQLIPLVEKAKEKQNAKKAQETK
#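 Material: Human UCH37 enzyme supplied as purified proteasome complex | Schedule: 30 min preincubation with enzyme, 25 min cleavage at room temperature | Detection: AMC fluorescence 355/460 nm | Measure: % inhibition of Ub-AMC cleavage fluorescence | Controls: Wells without proteasome as full block, compound-free enzyme plus substrate as uninhibited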
# iPSC survival up = hiPSC single-cell survival enhancement; ATPlite luminescence; 100% = ROCK inhibitor wells, 0% = DMSO; survival enhancement, % at 20 µM; 360,000 compounds, 0.044% hits; AID 602274; in the data active = survival enhancement above about 18%;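 also: cells exposed to compounds for 16 hours before the ATP read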
# Hits are given with their value; i = inactive; nt = no result shown; ! = not confirmed by another sample. Shown are actives, neighbours in structure and some others; about 2.1% of the full set was active somewhere.
SMILES,CRFBP-R2 agonist,CRFR2-BP antag,beta cell repl,H9c2 protect,UCH37 inh,iPSC survival up
Nc1nonc1-n1nnc(C(=O)N/N=C/c2ccccn2)c1CNc1ccccc1,i,i,i,50,nt,i
NC(=S)NN=Cc1c(OCc2ccccc2Cl)ccc2ccccc12,nt,nt,nt,nt,i,nt
CC(=O)Nc1cccc(N/C(N)=N/c2nc(C)cc(C)n2)c1,i,i,i,i,i,i
CCCc1nc(SCC(=O)Nc2nc3c(s2)CCCC3)c2ccccc2n1,i,i,i,i,i,22
CCOc1ccc(-n2c(C)cc(C=NNC(=O)C(N)=O)c2C)cc1,nt,nt,nt,nt,i,nt
COC(=O)c1ccccc1-c1c2ccc(=N)cc-2oc2cc(N)ccc12,176,i,i,i,nt,i
S=c1[nH]c2ccccc2n2c(=S)[nH]nc12,i,55,i,i,i,i
Cc1ccc(C=Nn2c(-c3cccnc3)n[nH]c2=S)s1,nt,nt,nt,nt,i,nt
Cc1ccc(C=NNc2nc3ccccc3[nH]2)s1,nt,nt,nt,nt,i,nt
Cc1ccc(S(=O)(=O)Oc2ccccc2C=NNC(=O)c2c(Cl)cnn2C)cc1,nt,nt,nt,nt,i,nt
Cc1nnc2n(C3CCCCC3)c(=O)c3c4c(sc3n12)COC(C)(C)C4,i,i,i,i,i,21
Cc1ccc(C=NNC(=O)c2cccs2)cc1[N+](=O)[O-],nt,nt,nt,nt,i,nt
COc1ccc(C(C(=O)NCc2ccccc2)N(Cc2ccco2)C(=O)c2snc(C(N)=O)c2N)cc1 (stereo unspecified),i,i,i,80,i,i
CCN(C[C@H]1N[C@@](Cc2ccccc2)(C(=O)OC)[C@H]2C(=O)N(C)C(=O)[C@@H]12)S(=O)(=O)c1ccc(OC(F)(F)F)cc1,i,i,i,i,i,i
COc1cc(C(=O)OCC(=O)NCCC2=CCCCC2)cc(OC)c1OC,i,i,i,i,i,i
Cn1c2ccccc2c2cc(/C=N/NC(=O)c3cc(O)ccc3O)ccc21,i,i,i,53,nt,i
COc1cccc(-c2noc(Cn3nc(C)c([N+](=O)[O-])c3C)n2)c1,i,i,i,i,24,i
COc1ccccc1NS(=O)(=O)c1cccc(C(=O)N/N=C/c2c(CO)cnc(C)c2O)c1,i,i,i,52,nt,i
C(=NN1CCN(C2c3ccccc3-c3ccccc32)CC1)c1ccncc1,nt,nt,nt,nt,i,nt
O=C1/C(=N\S(=O)(=O)c2cccs2)C([n+]2cccc(Cc3ccccc3)c2)=C([O-])c2ccccc21,62,i,i,i,i,i
Cn1ccc(C=N/N=C2/NC(=O)CS2)n1,nt,nt,nt,nt,i,nt
CCOc1ccc(N(CC(=O)NN=Cc2cc([N+](=O)[O-])ccc2Cl)S(C)(=O)=O)cc1,nt,nt,nt,nt,i,nt
Cc1ccc(C(=O)C=Cc2cccc(C)c2)cc1,i,59,nt,i,i,i
Cc1[nH]c(=O)[nH]c(=O)c1S(=O)(=O)N1CCCC(C(=O)N2CCN(c3ccccc3Cl)CC2)C1 (stereo unspecified),i,73.6,i,i,i,i
COc1cc(-c2cc3nc(NCCc4ccncc4)ccn3n2)cc(OC)c1OC,nt,nt,nt,i,nt,i
SMILES,CRFBP-R2 agonist,CRFR2-BP antag,beta cell repl,H9c2 protect,UCH37 inh,iPSC survival up
COc1ccc2c(c1)C(=O)[C@@H](O)[C@H](c1ccc(OC)c(Br)c1)O2,i,i,i,52,i,i
O=c1c2cc(N3CCOCC3)ccc2[nH]c(=S)n1Cc1ccco1,i,i,i,i,i,i
O=S(=O)(c1ccc(Cl)c2ccccc12)N1CCCC1,i,i,i,i,i,i
CCCCn1c(=O)[nH]c(=O)c2c1nc(CN1C(=O)c3ccccc3S1(=O)=O)n2CCC,i,i,i,i,i,i
Fc1ccc(Br)cc1C1C=C(c2ccc(Br)cc2)Nc2ncnn21 (stereo unspecified),102,i,i,i,i,i
CC1(C)CC(NCCC(c2ccccc2)c2ccco2)CCO1 (stereo unspecified),i,97,i,i,i,i
CCOC(=O)c1c(-c2ccc(OC)c(OC)c2)csc1NC(=O)C1CCCO1 (stereo unspecified),i,60,i,i,i,i
CCCn1cc(S(=O)(=O)c2ccc(OC)cc2)c(=O)c2cc(OCC)ccc21,i,i,i,i,i,i
C=CCNc1oc(-c2ccc(Cl)cc2)nc1C#N,i,i,i,52,i,i
CC1=C(C(=O)OCc2ccccc2)C(c2ccccc2Cl)NC(=O)N1CCCCCC(=O)O (stereo unspecified),i,i,i,i,i,i
CCC1CCCCN1Cc1ccc(OC)c(C)c1 (stereo unspecified),65,i,i,i,i,i
Cn1c(=O)c2cc3c(nc2n(C)c1=O)CC(c1ccccc1)CC3=O (stereo unspecified),i,67.3,i,i,i,i
Cc1ccc(NC(=O)C2=C(c3ccccc3)S(=O)(=O)CCS2(=O)=O)cc1,55,i,i,i,i,i
CC1=CC(C)(C)N(C(=O)c2ccccc2)c2ccc(C)cc21,67,i,i,i,i,i
CC1(c2ccc(OC(F)F)cc2)NC(=O)N(CC(=O)Nc2cccnc2Cl)C1=O (stereo unspecified),96,i,i,i,i,i
Cc1cc(NC(=O)CCC(=O)N(Cc2ccco2)C(C)(C)C(=O)NC2CCCCC2)no1,i,i,i,i,i,i
C=CCNC(=S)NNC(=O)C(CCC(C)C)CC(C)(C)O (stereo unspecified),i,i,i,i,31,i
Cc1ccc(C=NNc2ccc3c(C(F)(F)F)cc(C(F)(F)F)nc3n2)cc1,nt,nt,nt,nt,i,nt
COc1ccc(/C=C(/C(=O)c2ccc(Cl)cc2Cl)n2cncn2)cc1,i,i,i,i,i,i
COc1cccc(CNC(=O)CN(C)S(=O)(=O)c2ccc3c(c2)n(C)c(=O)c(=O)n3C)c1,i,i,i,i,i,i
CCOC(=O)c1cnc(N=CN(C)C)s1,nt,nt,nt,nt,i,nt
C[C@H](NC(=O)c1ccccc1)C(=O)Nc1nc(-c2ccccn2)cs1,i,i,i,i,i,i
CC(=O)OCCn1c2nc(=O)[nH]c(=O)c-2nc2cc(C)c(C)cc21,203,i,i,i,i,i
O=C(CN1CCOCC1)NN=Cc1ccc(-c2cccc(Cl)c2Cl)o1,nt,nt,nt,nt,i,nt
Cc1cc[n+](CC(=O)c2ccc3c(c2)OCCO3)cc1,i,i,i,i,24,i
SMILES,CRFBP-R2 agonist,CRFR2-BP antag,beta cell repl,H9c2 protect,UCH37 inh,iPSC survival up
COc1cccc2c1C(=O)c1c(O)c3c(c(O)c1C2=O)C[C@@](O)(C(=O)CO)C[C@@H]3O[C@H]1C[C@H](N)[C@@H](O)[C@H](C)O1,60,i,i,i,i,i
Cc1cccc(C=c2sc(=CC(=O)C(C)(C)C)[nH]c2=O)c1,nt,nt,nt,nt,i,nt
CCc1ccc(C(C)NC(=O)c2cc(C)oc2C)cc1 (stereo unspecified),i,i,i,55.8,i,i
COc1ccc(-c2csc(NC(=O)CSc3nc(SC)ns3)n2)cc1,i,85.3,i,i,i,i
COc1ccc(C(CC(=O)N2CCN(c3ccccc3)CC2)c2c(OC)cc(OC)c3ccc(=O)oc23)cc1 (stereo unspecified),i,i,i,50.6,i,i
COc1ccc(/C=N/NC(=O)c2nc(-c3ccccc3)cc(-c3ccccc3)n2)cc1OC,i,i,i,i,nt,i
O=C(CNc1n[nH]c(=O)[nH]c1=O)NN=Cc1cccnc1,nt,nt,nt,nt,i,nt
COc1cc(NC(=O)c2ccccc2)c(OC)cc1NC(=O)CN1CCN(c2ccccn2)CC1,i,i,i,50,i,i
Cn1nnnc1SC(C(=O)Nc1ccc(F)cc1)c1ccccc1 (stereo unspecified),i,i,i,i,i,i
COc1ccc(NC(=O)CCN2CCCCCC2)cc1,i,80,i,i,i,i
COc1ccc(-n2cccc2/C=C2\C(=N)N3N=C(c4ccco4)SC3=NC2=O)cc1,i,52,i,i,i,i
COc1cc(C=Nn2c(C3CCCCC3)n[nH]c2=S)ccc1O,nt,nt,nt,nt,i,nt
O=C(CC(=O)NC1CCCCC1)NN=Cc1ccccc1F,nt,nt,nt,nt,i,nt
